Experimental data from ChEMBL document CHEMBL3352496, “Design, synthesis and evaluation of novel triazole core based P-glycoprotein-mediated multidrug resistance reversal agents” (Bioorg Med Chem, 2014).
Structures can show the parent of a compound that is named as a salt.

Key:
[1] = Reversal of P-gp-mediated multidrug resistance in human K562/A02 cells assessed as reduction of adriamycin IC50 at 5 uM after 48 hrs by MTT assay; format: cell-based; settings: K562/A02, 48 h
Method in brief: (§1)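 MTT on K562/A02 cells exposed to a series of adriamycin concentrations, with or without modulator at 5 µM; 0.1% DMSO as solvent control. Reversal fold = adriamycin IC50 without modulator / IC50 with modulator.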

[2] = Resistance factor, ratio of adriamycin IC50 for human K562/A02 cells over-expressing Pgp to adriamycin IC50 for human K562/A02 cells over-expressing Pgp in presence of 5 uM compound; format: functional; method in brief: as §1
[3] = Cytotoxicity against human K562/A02 cells at 5 uM after 48 hrs by MTT assay; format: cell-based; settings: k562/a02, 48 h
Method in brief: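 Adriamycin-selected K562/A02 cells given test compound alone at 5 µM for 48 h; cytotoxicity scored by MTT as intrinsic growth inhibition.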

[4] = Cytotoxicity against human K562/A02 cells after 48 hrs by MTT assay; format: functional, cell-based; settings: K562/A02, 48 h

| Compound | IC50 [1] | Ratio IC50 [2] | Activity [3] | IC50 [4] |
| --- | --- | --- | --- | --- |
| COc1cc2c(cc1OC)CN(CCn1cc(COc3ccccc3NC(=O)c3cccc(Cl)c3)nn1)CC2 | 11 µM | 4.9 | < 10% |  |
| COc1cc2c(cc1OC)CN(CCn1cc(COc3ccccc3NC(=O)c3cccc(C)c3)nn1)CC2 | 7.16 µM | 7.6 | < 10% |  |
| COc1cc2c(cc1OC)CN(CCn1cc(COc3ccccc3NC(=O)c3ccc(Cl)cc3)nn1)CC2 | 5.21 µM | 10.4 | < 10% |  |
| COc1cccc2c1C(=O)c1c(O)c3c(c(O)c1C2=O)C[C@@](O)(C(=O)CO)C[C@@H]3O[C@H]1C[C@H](N)[C@H](O)[C@H](C)O1 [DOXORUBICIN HYDROCHLORIDE] |  |  |  | 54.2 µM |
| COc1ccc(C(=O)Nc2ccccc2OCc2cn(CCN3CCc4cc(OC)c(OC)cc4C3)nn2)cc1OC | 6.45 µM | 8.4 | < 10% |  |
| COc1cc2c(cc1OC)CN(CCn1cc(COc3ccccc3NC(=O)c3ccc4ccccc4n3)nn1)CC2 | 5.21 µM | 10.4 | < 10% |  |
| COc1cc2c(cc1OC)CN(CCn1cc(COc3ccccc3NC(=O)c3cccc([N+](=O)[O-])c3)nn1)CC2 | 15.1 µM | 3.6 | < 10% |  |
| COc1cc2c(cc1OC)CN(CCn1cc(COc3ccccc3NC(=O)c3ccc(C#N)cc3)nn1)CC2 | 14.4 µM | 3.6 | < 10% |  |
| COc1cc(OC)cc(C(=O)Nc2ccccc2OCc2cn(CCN3CCc4cc(OC)c(OC)cc4C3)nn2)c1 | 13.8 µM | 3.9 | < 10% |  |
| COc1cc2c(cc1OC)CN(CCn1cc(COc3ccccc3NC(=O)c3ccccc3[N+](=O)[O-])nn1)CC2 | 15.6 µM | 3.5 | < 10% |  |
| COc1ccc(C(=O)Nc2ccccc2OCc2cn(CCN3CCc4cc(OC)c(OC)cc4C3)nn2)cc1 | 6.25 µM | 8.7 | < 10% |  |
